S100A4 inh HTS: inhibitors of S100A4-myosin IIA peptide binding, primary screen, biochemical, fluorescence polarization, TAMRA-MyoIIA peptide; 0.14% of 360,000 active; Protein S100-A4 (Homo sapiens), P26447; inhibition, % at 10.7 µM; AID 652163, 2013;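 active = mean inhibition of at least 70% across replicates, with every replicate also reaching that level; inconclusive = mean inhibition reaches 70% but some replicates fall short; inactive = mean inhibition below 70%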
Target sequence (P26447 whole entry, looked up): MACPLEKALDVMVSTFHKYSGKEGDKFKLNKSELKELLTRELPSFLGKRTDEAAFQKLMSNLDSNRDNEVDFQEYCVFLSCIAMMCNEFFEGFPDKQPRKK
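Compound dosing: one dose per compound; test system: human S100A4 monomer with TAMRA-labelled myosin IIA peptide; probe or stimulus: TAMRA-labelled myosin IIA heavy-chain peptide probe, 5 nM; medium: HEPES buffer with Ca2+, pH 7.2; schedule: 5 min incubation before reading; benchmarks: neutral control DMSO, positive control TFP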
SIRT5 inh: SIRT5 desuccinylase inhibitors, primary screen, biochemical, fluorescence imaging, single point, set 5; NAD-dependent protein deacylase sirtuin-5, mitochondrial (Homo sapiens), Q9NXA8; Purified SirT5, succinyl-peptide AMC, trypsin-coupled fluorescence; inhibition, % at 15 µM; 1.1% of 330,000 active; in the data active = inhibition above about 15%; inconclusive = no clear call, values can overlap the other calls
Target sequence (Q9NXA8 whole entry, looked up): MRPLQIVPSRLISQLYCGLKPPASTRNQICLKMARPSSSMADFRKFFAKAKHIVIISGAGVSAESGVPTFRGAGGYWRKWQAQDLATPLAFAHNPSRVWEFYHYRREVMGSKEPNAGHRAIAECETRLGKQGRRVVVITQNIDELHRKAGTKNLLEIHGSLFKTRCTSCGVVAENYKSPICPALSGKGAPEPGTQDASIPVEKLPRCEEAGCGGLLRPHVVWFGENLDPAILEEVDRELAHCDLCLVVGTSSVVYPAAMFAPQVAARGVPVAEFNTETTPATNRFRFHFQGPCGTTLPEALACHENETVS
DENV2 CPE rescue: inhibitors of DENV2 cytopathic effect, primary screen, cell-based, plate reader, single concentration; DENV2-infected cells, cytopathic effect rescue; CPE inhibition, % at 9.99 µM; 1.7% of 350,000 active; in the data active = CPE inhibition above about 20%, passing the limit was not always enough; inconclusive = no clear call, values can overlap the other calls; tested in BHK-21 cells;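 also: 0% = median of neutral control wells and 100% = median of positive control wells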
CaV13 FRET inh: Primary screen for inhibitors of IQ motif and Ca2+-dependent inactivation inhibitor domain binding in CACNA1D, Förster resonance energy transfer in living cells, …; HEK cells, CFP/YFP FRET ICDI-IQ, plate reader, 10 min; percent FRET-ratio fall versus neutral wells; 0.098% of 340,000 active; inhibition, % at 12.3 µM;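 active = mean replicate inhibition of at least 30% and at least 1% of replicates passing that level; inconclusive = only one of the two criteria is met; inactive = neither criterion is met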;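 also: 0% = median of the neutral control wells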
MLL AF4-AF9 inh: inhibitors of AF4 peptide binding to AF9, primary screen, biochemical, AlphaScreen, biotin-AF4 peptide, FLAG-AF9, single point; inhibition, % at 10 µM; Protein AF-9 (Homo sapiens), P42568; 0.47% of 350,000 active;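 active = every replicate reaching a set inhibition limit, whatever the replicate mean, cut at about 25% in these data; inconclusive = mean inhibition reaches that limit but some replicates miss it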;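 also: 0% = plate neutral control median and 100% = total signal loss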
Active calls of the source: *; ? = inconclusive; . = no result shown. In the library only some 2.7% were active in any assay of this set; here they are far more common.

SMILES	S100A4 inh HTS	SIRT5 inh	DENV2 CPE rescue	CaV13 FRET inh	MLL AF4-AF9 inh
COc1ccc(S(=O)(=O)N(C)C[C@H]2Oc3c(NS(=O)(=O)c4cccs4)cccc3C(=O)N([C@@H](C)CO)C[C@@H]2C)cc1	-4	-1	36*	.	-1
CCc1ccc(OCC(=O)NN2Cc3ccccc3C2=N)cc1	-7	24*	2	4	1
COc1cc(OC)c2c(c1)OC(c1ccc(OC)c(OC)c1)C(O)C2=O (configuration not stated)	-2	.	32*	3	-1
C=CCN(c1ccccc1)S(=O)(=O)c1cccc(C(=O)Nc2ccncc2)c1	4	19*	-3	-1	3
C[C@@H]1CCCCO[C@@H](CN(C)C(=O)Nc2ccc(F)cc2)[C@@H](C)CN([C@@H](C)CO)C(=O)c2cc(NC(=O)Nc3ccc(F)cc3)ccc2O1	-9	3	-17	.	8
CC(C)CC#Cc1cnc2c(c1)C(=O)N([C@@H](C)CO)C[C@H](C)[C@@H](CN(C)C(=O)Nc1cc(F)ccc1F)O2	-5	5	?	.	-2
COc1cc(CCCN2CCNC[C@@H]2c2ccccc2)cc(OC)c1OC	-2	.	70*	-12	-19
O=C(Cc1ccccn1)NCC[C@H]1CC[C@H](NS(=O)(=O)c2ccccc2)[C@H](CO)O1	7	16*	-4	.	2
O=C(C[C@H]1CC[C@H]2NC[C@@H](O)COC[C@@H]2O1)NCc1ccc2c(c1)OCO2	1	2	2	.	1
COCCCNc1c2c3c(cccc3[nH]c1=O)C(=O)c1ccccc1-2	127*	5	-17	-22	-29
O=C(C[C@H]1CC[C@@H](NS(=O)(=O)c2cccc(F)c2)[C@H](CO)O1)NCc1ccc2c(c1)OCO2	8	3	-4	.	2
COc1cccc(OC)c1OCCN1CCCC1	1	21*	0	-5	-3
CCCCCCCCCCCCCCCC[N+](C)(C)Cc1ccc(F)cc1	-12	14	-2	-16	5
C[C@H](CO)N1C[C@H](C)[C@H](CN(C)S(=O)(=O)c2ccc(Oc3ccccc3)cc2)OCc2cn(nn2)CCCC1=O	14	1	22*	.	-1
CC(=O)Nc1cccc(-c2ccnc3c2CC(C(=O)NCc2ccc(F)c(F)c2)O3)c1 (configuration not stated)	1	15*	-7	-5	6
C[C@@H]1CN([C@H](C)CO)C(=O)c2cc(C3=CCCC3)cnc2O[C@@H]1CN(C)Cc1ccc(C(=O)O)cc1	-22	2	15	.	-5
Cc1c(Cl)cccc1NC(=O)Cc1cccs1	0	57*	-7	-5	-6
CCN(C(=O)CSc1nc2ccc(OC)cc2[nH]1)c1c(N)n(Cc2ccccc2)c(=O)[nH]c1=O	5	-2	-1	-6	0
Cc1noc(C)c1NC(=O)Nc1cccc2c1O[C@@H](CN(C)Cc1ccc(C(=O)Nc3ccccc3N)cc1)[C@@H](C)CN([C@@H](C)CO)C2=O	-3	4	-4	.	1
COc1ccc(OC(=O)N(C)C[C@H]2OCc3ccccc3-c3ccccc3C(=O)N([C@@H](C)CO)C[C@H]2C)cc1	3	-2	-1	.	-2
N#C[C@H]1[C@@H](c2ccccc2C2=CCCC2)[C@@H](CO)N1C(=O)c1cccc(F)c1	-38	0	71*	.	-1
C[C@H]1CN([C@@H](C)CO)C(=O)c2cc(NC(=O)C3CC3)ccc2O[C@H]1CN(C)Cc1ccc2c(c1)OCO2	0	3	6	.	-1
CCC(=O)N1CC[C@@H]2[C@@H](CO)Nc3ccc(C#Cc4cccnc4)cc3[C@@H]21	-55	19*	-1	.	-13
C[C@@H]1CN([C@@H](C)CO)C(=O)c2cc(NS(=O)(=O)c3ccccc3)ccc2O[C@@H](C)CCCCO[C@@H]1CN(C)CC1CCCCC1	-6	8	55*	.	8
COc1ccc(NC(=O)Nc2ccc3c(c2)C(=O)N([C@@H](C)CO)C[C@@H](C)[C@H](CN(C)Cc2ccccc2)OCCCC[C@@H](C)O3)cc1	-5	-1	11	.	4
SMILES	S100A4 inh HTS	SIRT5 inh	DENV2 CPE rescue	CaV13 FRET inh	MLL AF4-AF9 inh
CO[C@H]1CN(C)C(=O)c2cc(NC(C)=O)ccc2OC[C@H](C)N(C(=O)Cc2ccccn2)C[C@@H]1C	-3	1	-8	.	?
Cc1ccc(S(=O)(=O)N2[C@@H](c3ccc(C(C)(C)C)cc3)C(C(=O)O)=CC[C@H]2c2ccc(Cl)c(Cl)c2)cc1	3	16*	-5	-8	-2
COc1ccc(S(=O)(=O)Nc2ccc3c(c2)C(=O)N([C@@H](C)CO)C[C@@H](C)[C@@H](CN(C)Cc2ccncc2)OCCCC[C@@H](C)O3)cc1	-25	1	-4	.	2
CCCC(=O)N1CC2(CN(Cc3cccnc3)C2)c2c([nH]c3cc(OC)ccc23)[C@H]1CO	-58	-2	-9	.	-2
Cc1nc(N)sc1-c1csc(Nc2cccc(C(=O)O)c2)n1	-13	27*	4	-4	6
O=C(Cc1ccccn1)NCC[C@@H]1CC[C@H](NS(=O)(=O)c2ccccc2)[C@@H](CO)O1	-6	1	-9	.	0
C[C@H](O)C#Cc1ccc2c(c1)O[C@H](CN(C)C(=O)CN(C)C)[C@@H](C)CN([C@H](C)CO)S2(=O)=O	2	0	24*	.	-1
Cc1ccc(S(=O)(=O)N(C)C[C@H]2OCCCC[C@H](C)Oc3ccc(NS(=O)(=O)c4ccccc4)cc3C(=O)N([C@H](C)CO)C[C@H]2C)cc1	-11	27*	3	.	-3
CO[C@@H]1CN(C)C(=O)c2cc(NC(=O)c3ccc4c(c3)OCO4)ccc2OC[C@H](C)N(CC2CC2)C[C@@H]1C	3	-3	2	.	-2
N#C[C@@H]1[C@H](c2ccccc2C2=CCCCC2)[C@H](CO)N1C(=O)NC1CCCC1	131*	0	-7	.	-1
O=C(C[C@@H]1CC[C@@H]2[C@H](COC[C@H](O)CN2C(=O)c2ccncc2)O1)NCc1ccc(-c2ccccc2)cc1	23	-2	-1	.	-1
COc1ccc(S(=O)(=O)Nc2ccc3c(c2)C(=O)N([C@H](C)CO)C[C@@H](C)[C@H](CN(C)S(=O)(=O)c2ccc(F)cc2)O3)cc1	-5	3	25*	.	7
COc1ccc(S(=O)(=O)Nc2ccc3c(c2)C(=O)N([C@@H](C)CO)C[C@H](C)[C@H](CN(C)S(=O)(=O)c2cccs2)OCCCC[C@H](C)O3)cc1	-23	15*	5	.	2
Cc1ccc(F)cc1S(=O)(=O)N[C@@H]1CCN(Cc2ccc(OC(C)C)cc2)C1	-5	0	?	.	4
Cc1nc(C(F)(F)F)ccc1C(=O)N1CCC1(C)C(=O)NS(=O)(=O)c1ccc(C#N)cc1 (configuration not stated)	-2	-3	31*	-12	-2
CN(C(=O)c1cccc(NC(=O)Cc2ccc(NC(=O)C3CCN(C(=O)C4CC4)CC3)cc2)c1)C1CCC1	-7	-4	10	-7	1
